# Reference: PubChem BioAssay
# The source made the active and inactive calls. Rule as the data show it, unless noted: active = inhibition above about 30%; inactive = the rest.
# Tests used:
# [1] = reduced viability of SK-BR-3 breast cancer cells – cell-based, 24 h, human, pilot screen (AID 572;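 active = viability at or below 10% of carrier control in both of two separate runs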;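 also: compound exposure lasted between 18 and 24 h rather than exactly 24 h; 100% = carrier-treated control wells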); conditions: SK-BR-3 viability, CellTiter-Glo luminescence, at 10 µM, stronger effect = lower value
# [2] = HUVEC growth inhibition – cell-based, human, primary screen (AID 575;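 active = viability at or below 30% in both replicate assays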;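 also: 100% = median of untreated cell wells with 0.1% DMSO on each plate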); conditions: HUVEC proliferation, CellTiter-Glo luminescence, 72 h; at 10 µM; stronger effect = lower value
# Procedure, shortened: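 System: primary human umbilical vein endothelial cells; Quantity: 1250 endothelial cells in each well; Buffer or medium: supplemented EBM, 2% fetal bovine serum; Doses: one dose, 10 µM final, 0.1% DMSO; Incubation: 72 h compound incubation; Technique: ATP-based CellTiter-Glo luminescent read; Evaluation: percent of median DMSO-control luminescence; Controls: vehicle and MePR control wells.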
# [3] = MRP1 drug-resistance reversers in H69AR cells – cell-based, doxorubicin co-treatment, pilot screen (AID 601;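 active = viability loss from added drug above about 55%, and viability with drug at most 40%, in both replicates, limit read from the data, passing the limit was not always enough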); conditions: CellTiter-Glo, 72 h, at 10 µM; for differential viability (reversal): stronger effect = higher value
# [4] = yeast transport mutant growth inhibition pilot in 384-well plates, post-Golgi transport modulator project (AID 636; in the data active = inhibition above about 31%); conditions: absorbance 615 nm, about 18 h, stronger effect = higher value
# [5] = growth suppression of yeast trafficking mutant, preliminary HTS, modulators of trafficking downstream of Golgi apparatus project, 1536-format plate, OD 615 nm (AID 637); conditions: yeast transport mutant growth, absorbance 615 nm, 18 h; stronger effect = higher value
# [6] = H69AR cell proliferation blockers – human, duplicate replicates, primary screen (AID 580;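 active = viability at or under a set limit in both replicates, limit being median viability minus 3 SD, cut at about 48% in these data, passing the limit was not always enough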;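 also: 100% = mean luminescence of untreated wells and 0% = no signal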); conditions: H69AR lung tumor cells viability, ATP luminescence, 72 h; at 10 µM; stronger effect = lower value
# [7] = H69AR cells + 2 uM doxorubicin, measured here: viability with 2 uM doxorubicin, stronger effect = lower value
# [8] = H69AR cells, compound alone cytotoxicity
SMILES,viability [1],viability [2],differential viability (reversal) ([3]; H69AR cells + 2 uM doxorubicin),"viability [3, 7]","viability [3, 8]",inhibition [4],inhibition [5],viability [6]
COc1cc2c(cc1NC(=O)CSc1nnc(Cc3cccs3)n1C)oc1ccccc12,74% (inactive),54.4% (inactive),-12.1% (inactive),59.9%,47.8%,11.5% (inactive),4.36% (inactive),
O=C(Nc1ccccc1-c1nc2ccccc2o1)c1ccc2c(c1)OCCO2,112% (inactive),66.7% (inactive),-12.7% (inactive),48.4%,35.7%,-3.64% (inactive),-4.44% (inactive),
CCOC(=O)N1CCN(CC(=O)Nc2cc(C)nn2-c2nc3ccccc3s2)CC1,74% (inactive),57% (inactive),-1.56% (inactive),39.2%,37.7%,-0.39% (inactive),2.46% (inactive),
O=C(c1cc2nc(-c3ccco3)cc(C(F)(F)F)n2n1)N1CCN(c2ccccn2)CC1,101% (inactive),66.5% (inactive),-11.9% (inactive),66.1%,54.3%,-3.2% (inactive),0.18% (inactive),
C=CCOc1ccc(CN(C)CC(=O)N(CC(C)C)c2c(N)n(CC(C)C)c(=O)[nH]c2=O)cc1,99% (inactive),99.6% (inactive),,,,-6.16% (inactive),2% (inactive),
COc1ccc(C(=O)Nc2ccc(Cl)c(Cl)c2)c(OC)n1,93% (inactive),83.2% (inactive),-7.11% (inactive),47.6%,40.5%,-8.53% (inactive),-4.36% (inactive),
Cc1ccc(Cn2c(=N)c(C(=O)NCc3ccco3)cc3c(=O)n4ccccc4nc32)cc1,78% (inactive),96.1% (inactive),-0.275% (inactive),47.4%,47.1%,-5.81% (inactive),-4.36% (inactive),
O=C(/C=C/c1ccccc1)c1ccccc1,107% (inactive),50.2% (inactive),-2.5% (inactive),4.56%,2.06%,1.95% (inactive),0.67% (inactive),
CC(C)CCn1c(SCC#N)nc2c(sc3ccccc32)c1=O,102% (inactive),41.2% (inactive),2.2% (inactive),53.6%,55.8%,-2.24% (inactive),-7.14% (inactive),
CCCSc1ccc2nc(NC(=O)OC)[nH]c2c1,95% (inactive),43.2% (inactive),-28.6% (inactive),48.9%,20.3%,-1.56% (inactive),0.17% (inactive),
CCCCc1oc2ccccc2c1C(=O)c1cc(I)c(OCCN(CC)CC)c(I)c1,91% (inactive),2.45% (active),-11.1% (inactive),12.4%,1.29%,100% (active),100% (active),
COc1cc(C2Nc3cccc4cccc(c34)N2)cc(OC)c1O,92.5% (inactive),57.5% (inactive),-14.8% (inactive),70%,55.2%,-0.92% (inactive),-4.76% (inactive),
Cc1cc(C(=O)COc2cccc3cccnc23)c(C)n1C,95% (inactive),80.9% (inactive),-11.7% (inactive),70.8%,59.1%,-2.67% (inactive),-3.64% (inactive),
C=CCSc1nnc2n(CCc3ccccc3)c(=O)c3c4c(sc3n12)COC(C)(C)C4,124% (inactive),72.5% (inactive),33.1% (inactive),13.8%,47%,-4.38% (inactive),1.13% (inactive),
CC(=O)[C@H]1CC[C@H]2[C@@H]3CCC4=CC(=O)CC[C@]4(C)[C@H]3CC[C@]12C,93% (inactive),49.4% (inactive),-3.29% (inactive),50.5%,47.2%,5.06% (inactive),-1% (inactive),
COc1ccc(-c2ccc(-c3noc(-c4ccccc4OC)n3)c(OC)n2)cc1,62% (inactive),63.9% (inactive),-2.01% (inactive),64.9%,62.9%,-4.59% (inactive),18.9% (inactive),
O=C(Nc1ccc(-c2nc3ncccc3o2)cc1)c1ccc(Br)o1,97% (inactive),104% (inactive),-4.05% (inactive),53.2%,49.2%,-2.13% (inactive),-0.36% (inactive),
CC(=O)[C@@]1(O)CC[C@H]2[C@@H]3C[C@H](C)C4=CC(=O)CC[C@]4(C)[C@H]3CC[C@@]21C,106% (inactive),73.9% (inactive),-15.6% (inactive),18%,2.32%,-1.43% (inactive),-2.67% (inactive),
CCOC(=O)N1CCC(=C2c3ccc(Cl)cc3CCc3cccnc32)CC1,116% (inactive),52.7% (inactive),,,,1.95% (inactive),12.2% (inactive),
COc1ccccc1C(=O)NCC(c1cccnc1)N(C)C (stereo not drawn),108% (inactive),96% (inactive),,,,-7.12% (inactive),-1.27% (inactive),
Cn1c(=O)cc(OCCCC(=O)Nc2ccc3c(c2)OCCO3)c2ccccc21,101% (inactive),85.1% (inactive),-5.2% (inactive),70.7%,65.5%,-1.04% (inactive),-6.39% (inactive),
O=C(CN1CCN(Cc2ccc3c(c2)OCO3)CC1)N1CCc2[nH]c3ccc(F)cc3c2C1,96% (inactive),58.8% (inactive),-8.87% (inactive),61.4%,52.5%,-2.13% (inactive),-6% (inactive),

SMILES,viability [1],viability [2],differential viability (reversal) ([3]; H69AR cells + 2 uM doxorubicin),"viability [3, 7]","viability [3, 8]",inhibition [4],inhibition [5],viability [6]
Oc1cccc(Nc2nc(NCC3CCCO3)c3ccccc3n2)c1 (stereo not drawn),73% (inactive),,-19.3% (inactive),41.4%,22.1%,-5% (inactive),3.17% (inactive),22.1% (active)
COc1ccc(-n2cc(-c3ccccc3)c3c(N4CCN(CCO)CC4)ncnc32)cc1,100% (inactive),,10.5% (inactive),45.7%,56.2%,-6.13% (inactive),0.48% (inactive),56.2% (inactive)
CC(=O)Nc1ccccc1OCC(=O)c1cc(C)n(Cc2cccs2)c1C,92% (inactive),,-4.4% (inactive),90.2%,85.8%,-3.01% (inactive),-3.45% (inactive),85.8% (inactive)
Cc1cc(C)c2ccc(N)nc2c1O,87.5% (inactive),,-7.52% (inactive),28.9%,21.4%,-1.43% (inactive),-1.48% (inactive),21.4% (active)
O=C(O)c1cc(O)c2c(c1)C(=O)c1cccc(O)c1C2=O,87% (inactive),,-14.5% (inactive),91.4%,76.9%,-4.42% (inactive),1.83% (inactive),76.9% (inactive)
Oc1ccc(/C=C/c2cc(O)cc(O)c2)cc1,115% (inactive),,-11.7% (inactive),88.6%,76.9%,0.13% (inactive),-5.17% (inactive),76.9% (inactive)
O=C(Nc1ccc2nn(-c3ccccc3)nc2c1)c1ccc(Br)o1,67.5% (inactive),,-0.29% (inactive),9.78%,9.49%,-7.43% (inactive),-10.3% (inactive),9.49% (active)
C[C@]12CC[C@@H]3c4ccc(OC(=O)c5ccccc5)cc4CC[C@H]3[C@@H]1CC[C@@H]2O,78% (inactive),,-9.02% (inactive),48%,39%,2.73% (inactive),32% (active),
Clc1ccc(OCc2nnc(SCCN3CCCCC3)n2Cc2ccco2)cc1,90% (inactive),,-4.72% (inactive),43.3%,38.6%,-7.33% (inactive),-1.82% (inactive),
C(=C\c1ccccc1)/CSc1nnc(-c2ccccn2)n1Cc1ccco1,84% (inactive),,-46.8% (inactive),68.2%,21.4%,-6.53% (inactive),-0.16% (inactive),21.4% (active)
O=C(Nc1ccc2oc(Cc3ccc(Cl)cc3)nc2c1)c1cccnc1,103% (inactive),,-41.5% (inactive),79.4%,37.9%,-1.73% (inactive),-0.55% (inactive),37.9% (active)
COC(=O)c1ccccc1NC(=O)Cn1c(-c2nonc2N)nc2ccccc21,70.5% (inactive),,-10.4% (inactive),26.1%,15.7%,1.07% (inactive),-4.84% (inactive),15.7% (active)
Clc1ccc(C2=Nn3c(nnc3-c3n[nH]c4c3CCC4)SC2)cc1Cl,102% (inactive),,-12.1% (inactive),21.1%,9%,-6.58% (inactive),6.77% (inactive),9% (active)
CCc1oc2ccccc2c1C(=O)c1cc(Br)c(O)c(Br)c1,95% (inactive),,-23.2% (inactive),102%,79%,-0.52% (inactive),54.7% (active),79% (inactive)
CCOC(=O)c1cc(-c2ccc(Cl)s2)nc2c1c(C)nn2C,66.5% (inactive),,-26.2% (inactive),62%,35.8%,-1.45% (inactive),-0.82% (inactive),
COc1cc2nc(N3CCN(C(=O)c4ccco4)CC3)nc(N)c2cc1OC,53% (inactive),,-13.4% (inactive),28.9%,15.4%,2.47% (inactive),-0.17% (inactive),
COc1ccc(Br)cc1-c1noc(-c2ccccc2)n1,99% (inactive),,-0.585% (inactive),79.1%,78.5%,-3.87% (inactive),-4.36% (inactive),78.5% (inactive)
O=C(O)c1ccc2c3c(ncnc13)-c1ccccc1C2=O,60.5% (inactive),,-19.5% (inactive),99.8%,80.3%,5.51% (inactive),1.67% (inactive),80.3% (inactive)
O=C(CCCN1CCC(O)(c2ccc(Cl)cc2)CC1)c1ccc(F)cc1,79% (inactive),,3.11% (inactive),80.9%,84%,2.34% (inactive),-3.17% (inactive),84% (inactive)
CCc1nnc(NC(=O)c2ccc(S(=O)(=O)N(CC(C)C)CC(C)C)cc2)o1,77% (inactive),,-28.4% (inactive),61.4%,32.9%,3.9% (inactive),0.66% (inactive),32.9% (active)
Cc1nnc(NCc2n[nH]c(=O)c3ccccc23)c2ccccc12,72% (inactive),,-14.8% (inactive),81.9%,67.1%,-3.38% (inactive),1.64% (inactive),67.1% (inactive)
